Shown are actives, neighbours in structure and some others; about 12% of the full set was active somewhere.
CHOP inh = blocks CHOP induction under ER stress | CHO-K1 CHOP-promoter luciferase, tunicamycin-induced, 15-18 h | inhibition, % at 10 µM | 220,000 tested, 3.8% active | AID 2732;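 active = compounds that reduced the stress-induced luciferase reporter signal by more than about 70% of percent inhibition, limit read from the data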;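 also: 0% = tunicamycin plus vehicle and 100% = wells without tunicamycin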
Wee1 stabilizer = blocks degradation of human Wee1 kinase; AID 1321; 220,000 tested, 1.2% active; HeLa Luc-Wee1K328M stability, luciferase luminescence; 100% = proteasome inhibitor MG132 effect; reporter increase, % at 5 µM;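 active = activation above the mean of all tested compounds plus 3 SD, set per screening run, cut at about 8.8% in these data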;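 also: cells exposed to compound for 20 h before luminescence read; 0% = DMSO alone and 100% = MG132 at 30 µM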
Target sequence (P30291 whole entry K328M): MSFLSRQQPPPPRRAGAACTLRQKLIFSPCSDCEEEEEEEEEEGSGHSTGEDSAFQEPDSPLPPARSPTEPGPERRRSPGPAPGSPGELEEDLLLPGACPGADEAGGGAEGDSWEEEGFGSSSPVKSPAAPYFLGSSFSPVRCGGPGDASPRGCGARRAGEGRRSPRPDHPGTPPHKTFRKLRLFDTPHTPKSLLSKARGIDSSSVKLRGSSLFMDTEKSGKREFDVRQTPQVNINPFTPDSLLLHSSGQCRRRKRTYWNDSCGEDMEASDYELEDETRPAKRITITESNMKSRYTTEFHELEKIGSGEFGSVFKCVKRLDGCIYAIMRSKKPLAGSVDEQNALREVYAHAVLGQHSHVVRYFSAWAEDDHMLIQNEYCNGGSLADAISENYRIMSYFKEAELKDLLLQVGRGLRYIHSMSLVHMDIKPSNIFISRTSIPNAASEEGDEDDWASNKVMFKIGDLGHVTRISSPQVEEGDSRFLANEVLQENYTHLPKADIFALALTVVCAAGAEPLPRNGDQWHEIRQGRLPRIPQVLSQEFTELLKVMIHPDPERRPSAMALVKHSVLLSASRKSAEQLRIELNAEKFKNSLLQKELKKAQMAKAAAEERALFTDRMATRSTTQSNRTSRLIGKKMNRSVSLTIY
Rad51 HR inh = blocks human Rad51 in homologous recombination. Q06609. hRad51 DNA strand exchange, fluorescence dequenching. inhibition, % at 10 µM. 200,000 tested, 0.085% active;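 active = inhibition above 40% at the single screening dose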;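 also: 0% = DMSO control wells and 100% = blanks with heterologous ssDNA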
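Test system: preformed human Rad51 ssDNA filaments; also added: Donor/quencher-labelled 47-bp dsDNA substrate; doses: 10 µM final, single point; times: 37 °C 15-min filament assembly, 30-min compound preincubation, 15-min exchange; detection: FRET fluorescence dequenching, excitation 485 nm, emission 520 nm; read-out basis: Fluorescence-based percent inhibition, control- and blank-normalised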
Arbovirus inh = blocks arbovirus infection. arbovirus infection cell-based antiviral screen. inhibition, % at 10 µM. 200,000 tested, 0.37% active; in the data active = inhibition above about 30%
PKD1 kinase inh = inhibitors of human PKD1 kinase; PKD1 kinase fluorescence polarization assay; inhibition, % (no concentration beside the values); 200,000 tested, 0.056% active
Lmaj promast = reduces viability of Leishmania major promastigotes; resazurin fluorescence viability; inhibition, % at 10 µM; 200,000 tested, 9% active;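 also: promastigotes grown with compound for 44 hours at 28 °C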
Active calls of the source: *. Rule as the data show it, unless noted: active = inhibition above about 50%; inactive = the rest.

Results for Oc1c(Br)cc(Br)cc1C=NCc1ccccc1 ?
CHOP inh: 43.9; Wee1 stabilizer: -0.9; Rad51 HR inh: 11.5; Arbovirus inh: -2.0; PKD1 kinase inh: -0.3; Lmaj promast: -13.8

What do the screens show for `NC(=O)CC(NC(=O)Cc1ccc(Br)cc1)c1ccc(NCc2ccc(F)c(F)c2)c([N+](=O)[O-])c1` (stereo not drawn)?
CHOP inh: 76.3*; Rad51 HR inh: -9.1

How did Cc1[nH]n2c(=O)c3c(nc2c1-c1ccc(F)cc1)CCCC3 do in these assays?
CHOP inh: -4.2; Wee1 stabilizer: 7.9; Rad51 HR inh: -1.6; Arbovirus inh: -4.4; PKD1 kinase inh: 0.2; Lmaj promast: 100.3*

How did CCC(=O)N1CCN(c2ccc(NC(=O)c3ccc([N+](=O)[O-])o3)cc2)CC1 do in these assays?
CHOP inh: 22.4; Wee1 stabilizer: 1.7; Rad51 HR inh: 8.7; Arbovirus inh: -32.5; PKD1 kinase inh: -3.3; Lmaj promast: 99.8*

What do the screens show for `O=C(Nc1ccc(N2CCN(C(=O)c3ccccc3)CC2)c(Cl)c1)c1ccc(Br)o1`?
CHOP inh: 85.3*; Wee1 stabilizer: 0.4; Rad51 HR inh: -6.4; Arbovirus inh: -2.0; PKD1 kinase inh: -6.1; Lmaj promast: 23.0

What do the screens show for `Cc1c(/C=N\NC(=O)C2COc3ccc(C(C)(C)C)cc3O2)c2ccccc2n1C` (stereo not drawn)?
CHOP inh: 75.6*; Wee1 stabilizer: 0.4; Rad51 HR inh: -7.7; Arbovirus inh: 1.8; PKD1 kinase inh: 5.6; Lmaj promast: 10.4

What do the screens show for `COc1ccc(/C=C/C(=O)c2ccc3ccccc3c2O)cc1CN1CCOCC1`?
CHOP inh: -22.1; Wee1 stabilizer: -2.6; Rad51 HR inh: -0.6; Arbovirus inh: 25.6; PKD1 kinase inh: -9.2; Lmaj promast: 33.6

How did CC1=NN(C(C#N)c2ccccc2)C(c2ccccc2)C1 (stereo not drawn) do in these assays?
CHOP inh: 9.7; Wee1 stabilizer: -1.4; Rad51 HR inh: 15.6

What do the screens show for `COC(=O)c1cccc(-n2nnnc2SCC(=O)Nc2nc3c(s2)CCCC3)c1`?
CHOP inh: 88.0*; Wee1 stabilizer: 1.5; Rad51 HR inh: -1.7; Arbovirus inh: -6.8; PKD1 kinase inh: -7.0; Lmaj promast: 25.6

How did Cn1c(SC(C(=O)Nc2ccc(F)cc2)c2ccccc2)nc2ccccc21 (stereo not drawn) do in these assays?
CHOP inh: 22.6; Wee1 stabilizer: 2.6; Rad51 HR inh: 1.5; Arbovirus inh: 3.8; PKD1 kinase inh: 4.8; Lmaj promast: 8.4

What do the screens show for `O=C(CN1CCCC1)Nc1ccc(Oc2ccc(NC(=O)CN3CCCC3)cc2)cc1`?
CHOP inh: -20.0; Wee1 stabilizer: 0.9; Rad51 HR inh: -15.7; Arbovirus inh: -31.2; PKD1 kinase inh: 3.4; Lmaj promast: 78.9*

Results for Cc1ccc(-c2cc(C(=O)N3CCCc4ccccc43)no2)cc1 ?
CHOP inh: -22.8; Wee1 stabilizer: 4.0; Rad51 HR inh: 30.3; Arbovirus inh: 6.6; PKD1 kinase inh: -2.0; Lmaj promast: -1.7

How did O=c1[nH]c(/C=C/c2ccccc2[N+](=O)[O-])nc2ccccc12 do in these assays?
CHOP inh: 81.6*; Wee1 stabilizer: -0.3; Rad51 HR inh: 2.7; Arbovirus inh: -12.7; PKD1 kinase inh: -6.2; Lmaj promast: -2.3

Results for CN1CCN(c2ccc(CNC(=O)c3ccco3)cc2)CC1 ?
CHOP inh: 14.8; Wee1 stabilizer: 1.2; Rad51 HR inh: -0.1

Results for CCC1CO/C(=C(\C(Cl)=C(Cl)Cl)[N+](=O)[O-])N1 (stereo not drawn) ?
CHOP inh: 78.8*; Wee1 stabilizer: -2.9; Rad51 HR inh: 10.5; Arbovirus inh: -5.7; PKD1 kinase inh: -4.7; Lmaj promast: -1.4

What do the screens show for `O=C(OCc1ccccc1)N1CCCC1/C=C/CN1CCOCC1` (stereo not drawn)?
CHOP inh: -3.3; Wee1 stabilizer: 5.3; Rad51 HR inh: -6.0; Arbovirus inh: 11.1; PKD1 kinase inh: -3.8; Lmaj promast: 81.9*

Results for CCn1c(C)c(C2=CCN(S(=O)(=O)c3ccc(C)cc3)CC2)c2ccccc21 ?
CHOP inh: 18.2; Wee1 stabilizer: 3.1; Rad51 HR inh: -62.3; Arbovirus inh: 15.8; PKD1 kinase inh: -10.9; Lmaj promast: 16.3

What do the screens show for `O=Cc1cn(-c2ccccc2)nc1-c1ccncc1`?
CHOP inh: 8.4; Wee1 stabilizer: -1.4; Rad51 HR inh: 3.0; Arbovirus inh: -16.4; PKD1 kinase inh: -1.1; Lmaj promast: 14.2
